Experimental data reported in ChEMBL document CHEMBL4014345, “Development of Selective Clk1 and -4 Inhibitors for Cellular Depletion of Cancer-Relevant Proteins” (J Med Chem, 2017).

Experiments:
[1] = target: T1, Dual specificity protein kinase CLK1 (Homo sapiens, UniProt P49759); test: Inhibition of recombinant human GST-tagged Clk1 expressed in Escherichia coli at 100 nM using RS repeat substrate peptide after 15 mins in presence of [gamma-32]-ATP
Target sequence in this assay (P49759 whole entry, looked up): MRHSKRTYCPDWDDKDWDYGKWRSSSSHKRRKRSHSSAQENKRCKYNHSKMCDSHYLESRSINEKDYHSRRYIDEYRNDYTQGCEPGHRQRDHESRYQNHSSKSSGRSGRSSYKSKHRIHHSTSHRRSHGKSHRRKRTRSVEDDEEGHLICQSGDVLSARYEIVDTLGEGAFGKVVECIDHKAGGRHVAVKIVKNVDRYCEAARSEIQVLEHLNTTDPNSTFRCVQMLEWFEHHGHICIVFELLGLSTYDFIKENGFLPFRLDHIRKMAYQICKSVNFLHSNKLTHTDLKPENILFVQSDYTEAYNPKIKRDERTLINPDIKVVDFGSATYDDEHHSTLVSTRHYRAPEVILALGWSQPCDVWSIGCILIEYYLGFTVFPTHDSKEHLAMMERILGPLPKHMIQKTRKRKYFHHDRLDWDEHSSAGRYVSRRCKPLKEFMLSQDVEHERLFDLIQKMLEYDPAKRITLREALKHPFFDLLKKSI

T47D = test: Cytotoxicity against human T47D cells assessed as growth inhibition after 5 days by MTT assay; type: functional; conditions: 120 h
Method in brief: (§1)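 They were seeded at 5000 cells per well onto compound or DMSO (0.2% final). Plates were kept 5 days at 37 °C in 5% CO2 with no medium change, then read by MTT.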

MDA-MB-231 = test: Cytotoxicity against human MDA-MB-231 cells assessed as growth inhibition after 5 days by MTT assay; type: functional; conditions: MDA-MB-231, 120 h; method in brief: as §1
[2] = target: T1, Dual specificity protein kinase CLK1; test: Inhibition of recombinant human GST-tagged Clk1 expressed in Escherichia coli using RS repeat substrate peptide after 15 mins in presence of [gamma-32]-ATP
Target sequence in this assay (P49759 whole entry): as the sequence (P49759 whole entry, looked up) above

T-24 = test: Cytotoxicity against human T24 cells assessed as growth inhibition after 5 days by MTT assay; type: functional; conditions: T-24, 120 h; method in brief: as §1

COc1ccc2sc(C(=O)NCc3ccco3)cc2c1
inhibition [1]: 33.4%

COc1ccc2sc(C(=O)NCCN)cc2c1
inhibition [1]: 7.7%

COc1ccc2sc(C(=O)N(C)CCn3ccnc3)cc2c1
inhibition [1]: 9.4%

COC(=O)CNC(=O)c1cc2cc(OC)ccc2s1
inhibition [1]: 0%

COc1ccc2sc(C(=O)N3CCOCC3)cc2c1
inhibition [1]: 0%

COc1cccc(CN(C)C(=O)c2cc3cc(OC)ccc3s2)c1
inhibition [1]: 31.6%

COc1ccc2sc(C(=O)NCc3ncc[nH]3)cc2c1
inhibition [1]: 0%

COc1ccc2sc(C(=O)NCCO)cc2c1
inhibition [1]: 0%

COc1ccc2sc(C(=O)N3CCCCC3)cc2c1
inhibition [1]: 0%

C=CCNC(=O)c1cc2cc(OC)ccc2s1
inhibition [1]: 37%

COc1ccc2sc(C(=O)N(C)Cc3ccccc3F)cc2c1
inhibition [1]: 43.2%

COc1cccc(CNC(=O)c2cc3cc(OC)ccc3s2)c1
inhibition [1]: 13.4%

COc1ccc2sc(C(=O)NCC(=O)O)cc2c1
inhibition [1]: 0.5%

COc1ccc2sc(C(=O)N[C@@H](C)C(=O)O)cc2c1
inhibition [1]: 0%

COc1ccc2sc(C(=O)N(C)Cc3ccc(F)cc3)cc2c1
inhibition [1]: 28.7%

COc1ccc2sc(C(=O)N(C)Cc3cccnc3)cc2c1
GI50 (T47D): 25.4 µM | GI50 (MDA-MB-231): 25.7 µM | IC50 [2]: 81.6 nM | GI50 (T-24): 12.5 µM | inhibition [1]: 51%

CCOC(=O)[C@H](C)NC(=O)c1cc2cc(OC)ccc2s1
inhibition [1]: 0%

COc1ccc2sc(C(=O)Nc3nccs3)cc2c1
inhibition [1]: 28.2%
